{
  "source": "PubChem BioAssay AID624204",
  "about": "(Sanford-Burnham Center for Chemical Genomics, 2012)",
  "note": "Out of some 360,000 compounds screened, about 770 (0.21%) were called active. This excerpt belongs to a sample that is enriched for actives. Values without a mark were called inactive.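 The calls were made as follows: active = inhibition at least 30% at 10 µM, raw YFP signal under a set limit, fluorescence ratio 0.5 to 1.5; inactive = the rest.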",
  "data": [
    {"biological_target": "Sentrin-specific protease 1 (Homo sapiens) (UniProt Q9P0U3)", "sequence (Q9P0U3 419-644 limits assumed)": "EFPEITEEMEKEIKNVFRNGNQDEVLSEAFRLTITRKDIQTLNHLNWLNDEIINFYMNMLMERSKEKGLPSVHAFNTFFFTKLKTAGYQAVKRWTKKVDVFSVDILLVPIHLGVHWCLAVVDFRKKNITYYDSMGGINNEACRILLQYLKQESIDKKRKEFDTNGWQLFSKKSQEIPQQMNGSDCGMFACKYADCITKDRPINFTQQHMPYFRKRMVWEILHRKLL", "test": "blockers of SENP1 SUMO protease activity – biochemical, FRET, uHTS, primary screen (AID 624204);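 also: 0% = enzyme with DMSO and 100% = no enzyme wells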", "conditions": "recombinant SENP1 catalytic domain, CyPet-SUMO1-YPet FRET cleavage; at 10 µM; stronger effect = higher value", "summary_of_the_method": "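Material – human SENP1 catalytic domain · Input – SENP1 enzyme, 20 pM final · Compound dosing – single concentration of 10 µM compound, 0.5% DMSO final · Timing – enzyme reaction for 50 min at room temperature, dark · Measured by – FRET fluorescence in CFP and YFP emission channels · Control set – no-enzyme wells low, DMSO-plus-enzyme wells high control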", "values": [
      {"smiles": "CC(CC(C#N)(c1ccccc1)c1ccccc1)N1CCCCC1", "note": "(stereo not given)", "inhibition": "1.04%"},
      {"smiles": "COc1ccccc1N=Nc1c(O)[nH]c(=S)[nH]c1=O", "inhibition": "48.9% (active)"},
      {"smiles": "CCCOC(=O)C1C2c3ccccc3C(c3ccccc32)C1C(=O)O", "note": "(stereo not given)", "inhibition": "-1.79%"},
      {"smiles": "O=C1N=c2ccccc2=C/C1=C\\c1c(O)[nH]c(=S)[nH]c1=O", "inhibition": "-11.3%"},
      {"smiles": "CCOCCc1c(O)[nH]c(=S)[nH]c1=O", "inhibition": "-0.672%"}
    ]}
  ]
}
